Laboratory results taken from ChEMBL document CHEMBL1144837, “Antimitotic and antiproliferative activities of chalcones: forward structure-activity relationship” (J Med Chem, 2008).

Tests used:
K562 [1] = assay: Cell cycle arrest in human K562 cells assessed as accumulation at G2/M phase at 10 uM after 24 hrs by flow cytometry; assay type: functional
In short: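 K562 cells exposed 24 h at 10 µM, then stained with propidium iodide at 4 °C overnight and analysed by flow cytometry. After doublets and aggregates were excluded on an FL2-area/FL2-width plot, cells were assigned to G0/G1, S and G2/M, and the G2/M fraction was scored.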

HCT-116 = assay: Cytotoxicity against human HCT116 cells after 24 hrs by MTT assay; assay type: functional, cell-based; details: HCT-116, 24 h
In short: (§1)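 MTT viability assay: exponentially growing cells were seeded at 3 × 10^3 cells/well and held 24 h before drug addition. Formazan was dissolved in isopropanol and read by absorbance relative to untreated wells. IC50 is the concentration giving 50% growth loss against a control-cell standard curve after 24 h incubation. Run in triplicate, at least three separate experiments.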

[2] = Cytotoxicity against human HNO150 cells after 24 hrs by MTT assay; assay type: functional, cell-based; details: HNO150, 24 h; in short: as §1
N2a = assay: Cytotoxicity against mouse N2A cells after 24 hrs by MTT assay; assay type: functional, cell-based; in short: as §1
L1210 = assay: Cytotoxicity against mouse L1210 cells after 24 hrs by MTT assay; assay type: functional, cell-based; details: L1210, 24 h; in short: as §1
RL = assay: Cytotoxicity against human RL cells after 24 hrs by MTT assay; assay type: functional, cell-based; in short: as §1
NIH3T3 = assay: Cytotoxicity against mouse NIH3T3 cells after 24 hrs by MTT assay; assay type: functional, cell-based; details: NIH3T3, 24 h; in short: as §1
[3] = Cytotoxicity against human Messa cells after 24 hrs by MTT assay; assay type: functional, cell-based; details: MES-SA; in short: as §1
CCRF-CEM = assay: Cytotoxicity against human CEM cells after 24 hrs by MTT assay; assay type: functional, cell-based; in short: as §1
SW48 = assay: Cytotoxicity against human SW48 cells after 24 hrs by MTT assay; assay type: functional, cell-based; details: SW48, 24 h; in short: as §1
MCF7 = assay: Cytotoxicity against human MCF7 cells after 24 hrs by MTT assay; assay type: functional, cell-based; details: MCF7, 24 h; in short: as §1
K562 [4] = assay: Cytotoxicity against human K562 cells after 24 hrs by MTT assay; assay type: functional, cell-based; details: K562, 24 h; in short: as §1

| SMILES | Activity (K562 [1]) | further results |
| --- | --- | --- |
| COc1cccc(OC)c1C(=O)/C=C/c1c(C)cc(C)cc1C | 23% | – |
| COc1cc(O)c(C(=O)/C=C/c2c(Cl)cccc2Cl)c(OC)c1 | 26% | – |
| COc1cccc(OC)c1C(=O)/C=C/c1cccc(F)c1 | 27% | – |
| COc1cccc(OC)c1/C=C/C(=O)c1ccccc1 | 34% | – |
| COc1ccc(C(=O)/C=C/c2ccc(Cl)cc2)c(O)c1 | 10% | – |
| CCOc1cc(OCC)c(/C=C/C(=O)c2c(OC)cccc2OC)c(OCC)c1 | 12% | – |
| COc1ccc(C(=O)/C=C/c2cc(OC)c(OC)cc2OC)c(O)c1 | 15% | – |
| COc1ccc(C(=O)/C=C/c2cc(OC)ccc2OC)c(O)c1 | 32% | – |
| COc1cc(O)c(C(=O)/C=C/c2ccccc2)c(OC)c1 [FLAVOKAWAIN B] | 28% | – |
| COc1ccc(C(=O)/C=C/c2cccc(OC)c2OC)c(O)c1 | 22% | – |
| COc1ccc(C(=O)/C=C/c2c(OC)cc(OC)cc2OC)c(O)c1 | 19% | – |
| CCOc1cc(OCC)c(/C=C/C(=O)c2c(OCC)cc(OCC)cc2OCC)c(OCC)c1 | 18% | – |
| COc1cccc(OC)c1/C=C/C(=O)c1c(OC)cccc1OC | 78% | IC50 (HCT-116): 9 µM; IC50 [2]: 62 µM; IC50 (N2a): 55 µM; IC50 (L1210): 34 µM; IC50 (RL): 40 µM; IC50 (NIH3T3): 60 µM; IC50 [3]: 10 µM; IC50 (CCRF-CEM): 6 µM; IC50 (SW48): 10 µM; IC50 (MCF7): 75 µM; IC50 (K562 [4]): 80 µM |
| COc1cc(OC)c(C(=O)/C=C/c2c(OC)cccc2OC)c(OC)c1 | 64% | – |
| COc1cc(O)c(C(=O)/C=C/c2c(OC)cccc2OC)c(OC)c1 | 12% | – |
| COc1ccccc1/C=C/C(=O)c1c(OC)cccc1OC | 18% | – |
| COc1ccc(C(=O)/C=C/c2c(OC)cccc2OC)c(O)c1 | 18% | – |
| COc1ccc(C(=O)/C=C/c2c(OC)cc(OC)cc2OC)c(OC)c1 (stereo in doubt; 52) | 72% | – |
| CC[C@]1(O)C[C@H]2CN(CCc3c([nH]c4ccccc34)[C@@](C(=O)OC)(c3cc4c(cc3OC)N(C=O)[C@H]3[C@@](O)(C(=O)OC)[C@H](OC(C)=O)[C@]5(CC)C=CCN6CC[C@]43[C@@H]65)C2)C1 [VINCRISTINE] | 72% | – |
| COc1cccc(OC)c1C(=O)/C=C/c1ccccc1 | 45% | – |
| COc1cccc(OC)c1C(=O)/C=C/c1c(Cl)cccc1Cl | 39% | – |
| COc1ccc(/C=C/C(=O)c2c(OC)cc(OC)cc2OC)c(OC)c1 | 15% | – |
| COc1cc(/C=C/C(=O)c2c(O)cc(OC)cc2OC)cc(OC)c1 | 11% | – |
| COc1cc(OC)c(OC)cc1/C=C/C(=O)c1c(OC)cccc1OC | 49% | – |
| COc1ccc(C(=O)/C=C/c2ccc(OC)cc2OC)c(O)c1 | 18% | – |
| COc1cc(OC)c(/C=C/C(=O)c2c(OC)cc(OC)cc2OC)c(OC)c1 | 86% | IC50 (HCT-116): 1 µM; IC50 [2]: 10 µM; IC50 (N2a): 4 µM; IC50 (L1210): 8.5 µM; IC50 (RL): 0.9 µM; IC50 (NIH3T3): 30 µM; IC50 [3]: 2.2 µM; IC50 (CCRF-CEM): 1.9 µM; IC50 (SW48): 0.8 µM; IC50 (MCF7): 52 µM; IC50 (K562 [4]): 50 µM |
| COc1ccc(/C=C/C(=O)c2c(OC)cccc2OC)c(OC)c1OC | 19% | – |
| COc1ccc(/C=C/C(=O)c2c(OC)cccc2OC)c(OC)c1 | 22% | – |
| COc1cccc(OC)c1C(=O)/C=C/c1ccccc1F | 38% | – |
| COc1cccc(/C=C/C(=O)c2c(O)cc(OC)cc2OC)c1 | 52% | – |
